{"source": "ChEMBL document CHEMBL5030567", "about": "“Macrocyclic Inhibitors of HGF-Activating Serine Proteases Overcome Resistance to Receptor Tyrosine Kinase Inhibitors and Block Lung Cancer Progression” (J Med Chem, 2021)", "key": {"[1]": {"biological_target": "T1, Serine protease hepsin (Homo sapiens, UniProt P05981)", "T1 sequence (P05981 1-162 limits assumed)": "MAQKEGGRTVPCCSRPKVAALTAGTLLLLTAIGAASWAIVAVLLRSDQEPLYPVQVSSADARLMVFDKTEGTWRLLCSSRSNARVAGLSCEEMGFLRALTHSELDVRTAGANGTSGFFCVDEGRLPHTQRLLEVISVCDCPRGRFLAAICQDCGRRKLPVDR", "T1 sequence (P05981 163-417 limits assumed)": "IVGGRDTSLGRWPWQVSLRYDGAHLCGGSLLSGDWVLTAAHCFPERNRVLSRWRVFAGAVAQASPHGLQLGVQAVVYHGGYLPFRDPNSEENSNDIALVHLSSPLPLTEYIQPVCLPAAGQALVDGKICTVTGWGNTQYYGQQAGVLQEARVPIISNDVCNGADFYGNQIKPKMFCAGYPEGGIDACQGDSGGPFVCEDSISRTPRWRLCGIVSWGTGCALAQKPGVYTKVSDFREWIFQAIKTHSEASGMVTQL", "assay": "Inhibition of recombinant human C-terminal 10-His tagged hepsin (Arg45 to Leu417) expressed in mouse myeloma cells using Boc-QAR-AMC as substrate preincubated for 30 mins followed by substrate addition by fluorescence based assay", "assay_type": "single protein", "method_in_brief": "(§1)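 Inhibitor in 11-point serial dilution (0-20 µM final, 2% DMSO) pre-incubated 30 min at room temperature with enzyme in TNC buffer (25 mM Tris, 150 mM NaCl, 5 mM CaCl2, 0.01% Triton X-100, pH 8). […] Hepsin activated beforehand 24 h at 37°C. Fluorescence ex 380/em 460 nm kinetic; four-parameter fit of velocities; mean of three experiments.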"}, "[2]": {"biological_target": "T2, Hepatocyte growth factor activator serine protease (Homo sapiens) (UniProt Q04756)", "T2 sequence (whole entry)": "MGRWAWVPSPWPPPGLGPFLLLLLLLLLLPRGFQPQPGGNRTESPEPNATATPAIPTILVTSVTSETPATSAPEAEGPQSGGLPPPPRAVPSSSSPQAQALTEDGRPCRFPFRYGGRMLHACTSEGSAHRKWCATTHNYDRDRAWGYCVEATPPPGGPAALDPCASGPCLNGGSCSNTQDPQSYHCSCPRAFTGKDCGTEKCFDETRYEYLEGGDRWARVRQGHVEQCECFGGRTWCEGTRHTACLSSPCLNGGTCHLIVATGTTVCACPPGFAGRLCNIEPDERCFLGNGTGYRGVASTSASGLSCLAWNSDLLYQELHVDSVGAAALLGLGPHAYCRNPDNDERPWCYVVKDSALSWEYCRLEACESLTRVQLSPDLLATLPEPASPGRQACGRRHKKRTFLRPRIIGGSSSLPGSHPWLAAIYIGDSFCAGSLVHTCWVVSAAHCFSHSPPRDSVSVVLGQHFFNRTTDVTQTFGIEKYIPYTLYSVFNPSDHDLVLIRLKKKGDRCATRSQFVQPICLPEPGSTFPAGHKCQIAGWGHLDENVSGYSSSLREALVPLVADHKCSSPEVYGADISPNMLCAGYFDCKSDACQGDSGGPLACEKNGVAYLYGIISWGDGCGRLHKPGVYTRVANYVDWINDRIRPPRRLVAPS", "assay": "Inhibition of recombinant human HGFA serine protease domain mediated pro-HGF activation preincubated for 30 mins followed by pro-HGF addition and measured after 1 hr by immunoblotting analysis", "method_in_brief": "(§2)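 Recombinant pro-HGF (10 ng) incubated one hour with matriptase (1 nM), hepsin (10 nM) or HGFA (5 nM), with or without inhibitor. Processing detected by immunoblot with a polyclonal antibody recognizing pro-HGF and the HGF alpha and beta chains; active HGF served as positive control.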"}, "[3]": {"assay": "Toxicity in NSG mouse at 100 mg/kg, ip administered daily for 7 days", "assay_type": "organism-based", "settings": "in vivo, time 7 day"}, "[4]": {"assay": "Solubility of compound at pH 7.4", "assay_type": "physicochemical", "settings": "buffer"}, "[5]": {"tested_on": "HCC827", "assay": "Cytotoxicity against human HCC827 cells assessed as reduction in cell viability at 0.1 to 1 uM after 72 hrs in presence of pro-HGF by crystal violet staining based assay", "settings": "dose 0.1-1 µM"}, "[6]": {"assay": "Toxicity in NSG mouse assessed as body weight loss at 20 to 100 mg/kg, ip administered for 7 days", "assay_type": "organism-based", "settings": "in vivo, dose 20-100 mg/kg, time 7 day"}, "[7]": {"tested_on": "EBC-1", "assay": "Cytotoxicity against human EBC-1 cells assessed as reduction in cell viability preincubated with compound and pro-HGF for 24 hrs followed by JNJ-38877605 addition and measured after 48 hrs by CellTiter-Glo assay", "assay_type": "functional, cell-based", "settings": "time 72.0 hrs", "method_in_brief": "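EBC-1 cells pre-incubated 24 h with pro-HGF (100 ng/ml) with or without compound (1 µM), then given MET kinase inhibitor JNJ-38877605 (25 nM). Viability read by CellTiter-Glo after 48 h. Means±S.E.M., n=3; one-way ANOVA with Dunnett's test.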"}, "[8]": {"tested_on": "HCC827", "assay": "Inhibition of pro-HGF stimulated wound healing in human HCC827 cells preincubated for 30 mins followed by pro-HGF stimulation and measured after 24 hrs by crystal violet staining based assay", "assay_type": "functional, cell-based", "method_in_brief": "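HCC827 monolayers grown to confluence, serum-starved overnight, then scratched. Cells were pre-incubated 30 min with inhibitor (10 µM) and stimulated with HGF or pro-HGF for 24 h. Wells stained with crystal violet to score closure. n=3; one-way ANOVA versus pro-HGF alone.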"}, "[9]": {"biological_target": "T3, Suppressor of tumorigenicity 14 protein (Homo sapiens, UniProt Q9Y5Y6)", "T3 sequence (Q9Y5Y6 whole entry)": "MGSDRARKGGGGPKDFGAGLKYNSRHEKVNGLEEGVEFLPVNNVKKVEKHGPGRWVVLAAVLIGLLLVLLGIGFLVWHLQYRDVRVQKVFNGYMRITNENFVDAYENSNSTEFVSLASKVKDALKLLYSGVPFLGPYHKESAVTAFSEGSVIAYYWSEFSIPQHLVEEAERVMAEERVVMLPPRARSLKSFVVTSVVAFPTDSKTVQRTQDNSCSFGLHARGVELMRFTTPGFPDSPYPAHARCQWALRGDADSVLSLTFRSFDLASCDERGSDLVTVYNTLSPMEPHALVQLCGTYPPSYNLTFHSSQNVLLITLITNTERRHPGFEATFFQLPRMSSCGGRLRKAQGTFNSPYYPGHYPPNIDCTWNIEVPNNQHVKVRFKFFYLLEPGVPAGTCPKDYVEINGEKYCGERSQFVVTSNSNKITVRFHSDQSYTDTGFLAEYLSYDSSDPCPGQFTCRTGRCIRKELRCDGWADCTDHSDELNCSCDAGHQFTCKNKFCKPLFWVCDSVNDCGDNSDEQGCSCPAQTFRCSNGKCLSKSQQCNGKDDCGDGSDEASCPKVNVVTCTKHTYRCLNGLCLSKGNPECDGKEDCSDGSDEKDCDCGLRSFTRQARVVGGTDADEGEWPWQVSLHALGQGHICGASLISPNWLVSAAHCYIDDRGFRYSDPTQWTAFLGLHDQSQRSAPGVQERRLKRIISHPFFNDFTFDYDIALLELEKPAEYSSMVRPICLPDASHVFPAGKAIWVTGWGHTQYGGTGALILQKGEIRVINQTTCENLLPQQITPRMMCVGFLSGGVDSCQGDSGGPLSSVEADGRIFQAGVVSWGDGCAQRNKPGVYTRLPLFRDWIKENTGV", "assay": "Inhibition of recombinant human N-terminal met-His6-tagged matriptase catalytic domain (Gly596 to Val855 residues) expressed in Escherichia coli using Boc-QAR-AMC as substrate preincubated for 30 mins followed by substrate addition by fluorescence based assay", "method_in_brief": "as §1"}, "[10]": {"biological_target": "T1, Serine protease hepsin", "assay": "Inhibition of recombinant human C-terminal 10-His tagged hepsin (Arg45 to Leu417) expressed in mouse myeloma cells mediated pro-HGF activation preincubated for 30 mins followed by pro-HGF addition and measured after 1 hr by immunoblotting analysis", "method_in_brief": "as §2"}, "[11]": {"biological_target": "Prothrombin (Homo sapiens, UniProt P00734)", "assay": "Inhibition of recombinant thrombin (unknown origin) using D-Phe-Pip-Arg-pNA as substrate preincubated for 30 mins followed by substrate addition by chromogenic assay"}, "[12]": {"tested_on": "HCC827", "assay": "Cytotoxicity against human HCC827 cells assessed as reduction in cell viability at 0.1 to 1 uM after 72 hrs by crystal violet staining based assay", "settings": "dose 0.1-1 µM"}}, "note": "Activity calls are given as the source filed them. The calls are words filed in the database; no cut-off is given here. Numbered stars: 1 amine (or outer) side, 2 acyl side, 3 side chain; on linkers, the order of the positions; unused ones are H or OH. Square brackets hold non-standard residues; d marks the D form. Peptide text beside a SMILES is read from it. X1 = N=C(N)NCCC[C@H](N[*:1])C(=O)c1nc2ccc(C(=O)[*:2])cc2s1"}
{"smiles": "CC(=O)N[C@@H](CO)C(=O)N[C@@H](CCCCN)C(=O)N[C@@H](CC(C)C)C(=O)N[C@@H](CCCNC(=N)N)C(=O)c1nc2ccc(C(=O)N[C@H](C(N)=O)C(C)C)cc2s1", "note": "(Ac-SKL[X1]V-NH2)", "values": [{"measurement": "IC50", "setting": "[1]", "value": 0.38, "unit": "nM"}, {"measurement": "inhibition", "setting": "[2]", "value": "Active"}, {"measurement": "Activity", "setting": "[3]", "value": "Non-Toxic"}, {"measurement": "solubility", "setting": "[4]", "value": 200, "unit": "µM"}, {"measurement": "Activity", "setting": "[5]", "value": "Active"}, {"measurement": "Activity", "setting": "[6]", "value": "Non-Toxic"}, {"measurement": "Activity", "setting": "[7]", "value": "Active"}, {"measurement": "inhibition", "setting": "[8]", "value": "Active"}, {"measurement": "IC50", "setting": "[9]", "value": 21, "unit": "nM"}, {"measurement": "inhibition", "setting": "[10]", "value": "Active"}, {"measurement": "IC50", "setting": "[11]", "value": 9000, "unit": "nM"}, {"measurement": "Activity", "setting": "[12]", "value": "inactive"}]}
